pIC50: −log10 of the molar value. Each block holds one compound with its values, some of them ahead of it. Where a SMILES comes first, the peptide text is derived from it. [ ]: non-standard residue; d: D form. NMeV = CN[C@H](C(=O)O)C(C)C; GABA = NCCCC(=O)O
Legend:
[1] = target: T1, RAC-alpha serine/threonine-protein kinase (Homo sapiens, UniProt P31749); assay: Inhibition of AKT1 (unknown origin) after 1 hr by Z'-LYTE kinase assay in presence of 75 uM ATP
[2] = target: Testis-specific serine/threonine-protein kinase 1 (Homo sapiens) (UniProt Q9BXA7); assay: Inhibition of TSSK1 (unknown origin) at 1 uM in presence of 100 uM ATP
[3] = target: Serine/threonine-protein kinase Chk1 (Homo sapiens) (UniProt O14757); assay: Inhibition of CHK1 (unknown origin) at 1 uM in presence of 100 uM ATP
[4] = target: Mitogen-activated protein kinase 1 (Homo sapiens) (UniProt P28482); assay: Inhibition of MAPK1 (unknown origin) at 1 uM in presence of 100 uM ATP
Sequence of Mitogen-activated protein kinase 1 (Homo sapiens) (P28482 whole entry): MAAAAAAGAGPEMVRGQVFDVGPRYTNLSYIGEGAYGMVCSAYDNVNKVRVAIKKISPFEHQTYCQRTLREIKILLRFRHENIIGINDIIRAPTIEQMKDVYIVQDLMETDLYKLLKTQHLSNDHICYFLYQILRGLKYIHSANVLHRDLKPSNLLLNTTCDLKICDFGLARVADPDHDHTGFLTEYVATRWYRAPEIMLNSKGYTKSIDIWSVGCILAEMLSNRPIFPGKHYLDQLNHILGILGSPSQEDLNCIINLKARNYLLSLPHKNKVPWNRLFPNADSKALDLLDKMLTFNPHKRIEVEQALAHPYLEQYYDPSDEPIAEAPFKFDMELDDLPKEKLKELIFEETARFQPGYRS

[5] = target: AMP-activated protein kinase, AMPK (Homo sapiens) (UniProt P54646+O43741+P54619+Q9UGJ0+Q9Y478+Q13131+Q9UGI9); assay: Inhibition of AMPKalpha1/beta1/gamma1 (unknown origin) at 1 uM in presence of 100 uM ATP; type: protein-complex assay
[6] = target: Maternal embryonic leucine zipper kinase (Homo sapiens) (UniProt Q14680); assay: Inhibition of MELK (unknown origin) at 1 uM in presence of 100 uM ATP
[7] = target: Hepatocyte growth factor receptor (Homo sapiens) (UniProt P08581); assay: Inhibition of MET (unknown origin) at 1 uM in presence of 100 uM ATP
[8] = target: Serine/threonine-protein kinase Chk2 (Homo sapiens) (UniProt O96017); assay: Inhibition of CHK2 (unknown origin) at 1 uM in presence of 100 uM ATP
Sequence of Serine/threonine-protein kinase Chk2 (Homo sapiens) (O96017 whole entry): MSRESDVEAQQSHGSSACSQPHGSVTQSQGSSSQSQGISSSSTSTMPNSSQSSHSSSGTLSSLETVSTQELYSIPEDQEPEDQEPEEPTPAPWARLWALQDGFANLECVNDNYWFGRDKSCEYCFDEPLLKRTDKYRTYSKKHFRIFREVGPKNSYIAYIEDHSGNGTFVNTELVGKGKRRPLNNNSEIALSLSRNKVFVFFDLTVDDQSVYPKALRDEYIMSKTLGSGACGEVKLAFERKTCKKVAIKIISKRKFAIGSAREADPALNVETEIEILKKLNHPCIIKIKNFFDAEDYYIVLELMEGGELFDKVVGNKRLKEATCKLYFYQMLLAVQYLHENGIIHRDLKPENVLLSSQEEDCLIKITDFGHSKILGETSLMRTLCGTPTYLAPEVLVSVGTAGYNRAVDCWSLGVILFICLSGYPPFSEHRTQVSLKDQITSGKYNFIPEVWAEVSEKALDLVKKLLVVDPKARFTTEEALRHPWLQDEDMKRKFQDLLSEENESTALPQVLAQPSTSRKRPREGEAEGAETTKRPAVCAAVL

[9] = target: Epidermal growth factor receptor (Homo sapiens) (UniProt P00533); assay: Inhibition of EGFR (unknown origin) at 1 uM in presence of 100 uM ATP
[10] = target: Mitogen-activated protein kinase 14 (Homo sapiens) (UniProt Q16539); assay: Inhibition of MAPK14 (unknown origin) at 1 uM in presence of 100 uM ATP
[11] = target: Serine/threonine-protein kinase PLK1 (Homo sapiens) (UniProt P53350); assay: Inhibition of PLK1 (unknown origin) at 1 uM in presence of 100 uM ATP
[12] = target: Serine/threonine-protein kinase MARK1 (Homo sapiens) (UniProt Q9P0L2); assay: Inhibition of MARK1 (unknown origin) at 1 uM in presence of 100 uM ATP
Sequence of Serine/threonine-protein kinase MARK1 (Homo sapiens) (Q9P0L2 whole entry, looked up): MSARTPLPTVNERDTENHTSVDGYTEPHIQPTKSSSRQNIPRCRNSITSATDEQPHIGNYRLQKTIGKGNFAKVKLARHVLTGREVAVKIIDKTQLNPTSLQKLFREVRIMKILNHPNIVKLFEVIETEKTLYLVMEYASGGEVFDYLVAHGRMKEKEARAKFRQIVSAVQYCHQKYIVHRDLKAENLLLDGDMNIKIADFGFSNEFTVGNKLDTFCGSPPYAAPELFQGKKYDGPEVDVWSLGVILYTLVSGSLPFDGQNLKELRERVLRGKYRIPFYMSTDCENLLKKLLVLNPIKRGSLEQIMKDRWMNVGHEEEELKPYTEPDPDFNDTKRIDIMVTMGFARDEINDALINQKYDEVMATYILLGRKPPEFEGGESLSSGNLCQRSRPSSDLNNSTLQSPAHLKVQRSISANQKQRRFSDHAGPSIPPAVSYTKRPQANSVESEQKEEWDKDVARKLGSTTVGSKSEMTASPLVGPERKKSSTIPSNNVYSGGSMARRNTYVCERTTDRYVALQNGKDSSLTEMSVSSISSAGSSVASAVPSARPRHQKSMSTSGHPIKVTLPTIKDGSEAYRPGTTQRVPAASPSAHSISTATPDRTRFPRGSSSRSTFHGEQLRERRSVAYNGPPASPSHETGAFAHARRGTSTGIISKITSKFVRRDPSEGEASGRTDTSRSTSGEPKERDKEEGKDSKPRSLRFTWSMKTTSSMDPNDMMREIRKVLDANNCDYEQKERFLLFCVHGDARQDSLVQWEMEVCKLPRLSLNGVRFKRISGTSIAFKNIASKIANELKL

[13] = Selectivity index, ratio of IC50 for human NCI-H460 cells to IC50 for recombinant AKT (unknown origin)
[14] = target: T1, RAC-alpha serine/threonine-protein kinase; assay: Irreversible inhibition of AKT1 (unknown origin) Z'-LYTE kinase assay in presence of ATP; conditions: TDE = time-dependent effect
In short: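 Recombinant AKT1 activity read by the FRET-based Z′-LYTE kit, which measures phosphorylation of a peptide substrate. […] IC50 values are averages of three independent experiments with 95% confidence intervals.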

[15] = target: Protein kinase C theta type (Homo sapiens) (UniProt Q04759); assay: Inhibition of PKCtheta (unknown origin) at 1 uM in presence of 100 uM ATP
[16] = target: cAMP-dependent protein kinase catalytic subunit PRKX (Homo sapiens) (UniProt P51817); assay: Inhibition of PRKX (unknown origin) at 1 uM in presence of 100 uM ATP
[17] = target: T1, RAC-alpha serine/threonine-protein kinase; assay: Inhibition of AKT1 (unknown origin) at 1 uM in presence of 100 uM ATP
[18] = target: Ribosomal protein S6 kinase alpha-5 (Homo sapiens) (UniProt O75582); assay: Inhibition of MSK1 (unknown origin) at 1 uM in presence of 100 uM ATP
Sequence of Ribosomal protein S6 kinase alpha-5 (Homo sapiens) (O75582 whole entry, looked up): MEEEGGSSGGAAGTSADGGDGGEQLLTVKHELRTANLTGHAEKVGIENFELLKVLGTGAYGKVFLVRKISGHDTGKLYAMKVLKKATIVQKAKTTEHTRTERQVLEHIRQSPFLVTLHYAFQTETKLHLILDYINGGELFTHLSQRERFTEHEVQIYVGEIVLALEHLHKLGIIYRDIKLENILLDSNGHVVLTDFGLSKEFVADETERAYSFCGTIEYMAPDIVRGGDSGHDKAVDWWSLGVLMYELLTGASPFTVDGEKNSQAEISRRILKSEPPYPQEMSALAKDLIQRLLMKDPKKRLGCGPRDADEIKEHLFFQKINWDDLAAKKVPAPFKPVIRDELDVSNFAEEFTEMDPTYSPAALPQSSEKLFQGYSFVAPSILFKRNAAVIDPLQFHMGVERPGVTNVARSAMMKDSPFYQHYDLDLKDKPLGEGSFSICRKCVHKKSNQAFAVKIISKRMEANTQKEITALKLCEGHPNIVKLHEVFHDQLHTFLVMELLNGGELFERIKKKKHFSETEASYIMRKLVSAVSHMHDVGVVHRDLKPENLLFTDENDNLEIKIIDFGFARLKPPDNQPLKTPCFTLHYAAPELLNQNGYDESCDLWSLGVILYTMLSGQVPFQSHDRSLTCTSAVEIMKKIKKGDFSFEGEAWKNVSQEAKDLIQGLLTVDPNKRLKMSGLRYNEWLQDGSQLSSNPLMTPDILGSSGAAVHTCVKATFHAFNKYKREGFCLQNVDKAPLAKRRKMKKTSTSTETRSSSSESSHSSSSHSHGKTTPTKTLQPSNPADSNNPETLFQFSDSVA

[19] = target: Aurora kinase A (Homo sapiens) (UniProt O14965); assay: Inhibition of AURKA (unknown origin) at 1 uM in presence of 100 uM ATP
[20] = target: Platelet-derived growth factor receptor alpha (Homo sapiens) (UniProt P16234); assay: Inhibition of PDGFRA (unknown origin) at 1 uM in presence of 100 uM ATP
[21] = target: Mitogen-activated protein kinase 3 (Homo sapiens) (UniProt P27361); assay: Inhibition of MAPK3 (unknown origin) at 1 uM in presence of 100 uM ATP
[22] = target: Focal adhesion kinase 1 (Homo sapiens) (UniProt Q05397); assay: Inhibition of PTK2 (unknown origin) at 1 uM in presence of 100 uM ATP
[23] = target: Receptor tyrosine-protein kinase erbB-4 (Homo sapiens) (UniProt Q15303); assay: Inhibition of ERBB4 (unknown origin) at 1 uM in presence of 100 uM ATP
[24] = target: Tyrosine-protein kinase ABL1 (Homo sapiens) (UniProt P00519); assay: Inhibition of ABL1 (unknown origin) at 1 uM in presence of 100 uM ATP
[25] = Selectivity index, ratio of IC50 for human HCT116 cells to IC50 for recombinant AKT (unknown origin); design: species or system HCT-116
[26] = species: Homo sapiens; assay: Selectivity for AKT1 (unknown origin) over PKAalpha (unknown origin)
In short: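 Selectivity is the PKAα IC50 divided by the AKT1 IC50. Both IC50s were measured in the FRET-based Z′-LYTE peptide-phosphorylation assay.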

[27] = target: Ribosomal protein S6 kinase alpha-1 (Homo sapiens) (UniProt Q15418); assay: Inhibition of RSK1 (unknown origin) at 1 uM in presence of 100 uM ATP
[28] = target: Calcium/calmodulin-dependent protein kinase type IV (Homo sapiens) (UniProt Q16566); assay: Inhibition of CAMK-4 (unknown origin) at 1 uM in presence of 100 uM ATP
[29] = Growth inhibition of human HCT116 cells after 72 hrs by coulter counter method; type: functional, cell-based; conditions: HCT-116, 72 h
[30] = target: Dual specificity mitogen-activated protein kinase kinase 1 (Homo sapiens) (UniProt Q02750); assay: Inhibition of MEK1 (unknown origin) at 1 uM in presence of 100 uM ATP
[31] = target: Proto-oncogene tyrosine-protein kinase Src (Homo sapiens) (UniProt P12931); assay: Inhibition of SRC (unknown origin) at 1 uM in presence of 100 uM ATP
Sequence of Proto-oncogene tyrosine-protein kinase Src (Homo sapiens) (P12931 2-536 limits assumed): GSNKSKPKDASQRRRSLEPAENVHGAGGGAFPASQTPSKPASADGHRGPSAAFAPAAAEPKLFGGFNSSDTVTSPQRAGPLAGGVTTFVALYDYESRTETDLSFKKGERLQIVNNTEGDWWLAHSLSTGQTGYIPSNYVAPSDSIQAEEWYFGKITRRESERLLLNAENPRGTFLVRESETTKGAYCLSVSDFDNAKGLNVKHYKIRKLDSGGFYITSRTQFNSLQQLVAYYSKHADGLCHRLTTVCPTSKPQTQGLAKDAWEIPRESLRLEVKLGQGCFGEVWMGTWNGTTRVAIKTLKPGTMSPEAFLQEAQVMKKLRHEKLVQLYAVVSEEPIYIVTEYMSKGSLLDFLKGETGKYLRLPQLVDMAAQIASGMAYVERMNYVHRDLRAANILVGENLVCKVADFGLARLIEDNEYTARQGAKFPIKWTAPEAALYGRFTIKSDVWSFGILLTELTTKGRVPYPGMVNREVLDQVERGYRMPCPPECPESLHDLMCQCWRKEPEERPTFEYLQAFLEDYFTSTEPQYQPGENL

[32] = target: Protein kinase C alpha type (Homo sapiens) (UniProt P17252); assay: Inhibition of PKCalpha (unknown origin) at 1 uM in presence of 100 uM ATP
[33] = target: Tyrosine-protein kinase Lyn (Homo sapiens) (UniProt P07948); assay: Inhibition of LYN A (unknown origin) at 1 uM in presence of 100 uM ATP
[34] = target: cGMP-dependent protein kinase 1 (Homo sapiens) (UniProt Q13976); assay: Inhibition of PRKG1 (unknown origin) at 1 uM in presence of 100 uM ATP
[35] = target: Calcium/calmodulin-dependent protein kinase type 1D (Homo sapiens) (UniProt Q8IU85); assay: Inhibition of CAMK1D (unknown origin) at 1 uM in presence of 100 uM ATP
[36] = target: Vascular endothelial growth factor receptor 1 (Homo sapiens) (UniProt P17948); assay: Inhibition of FLT1 (unknown origin) at 1 uM in presence of 100 uM ATP
[37] = target: MAP kinase-activated protein kinase 2 (Homo sapiens) (UniProt P49137); assay: Inhibition of MAPKAPK2 (unknown origin) at 1 uM in presence of 100 uM ATP
[38] = target: Serine/threonine-protein kinase Sgk1 (Homo sapiens) (UniProt O00141); assay: Inhibition of SGK1 (unknown origin) at 1 uM in presence of 100 uM ATP
[39] = target: Cyclin-dependent kinase 1/cyclin B1 (Homo sapiens) (UniProt P06493+P14635); assay: Inhibition of CDK1/cyclinB (unknown origin) at 1 uM in presence of 100 uM ATP; type: protein-complex assay
[40] = target: Vascular endothelial growth factor receptor 2 (Homo sapiens) (UniProt P35968); assay: Inhibition of VEGFR2 (unknown origin) at 1 uM in presence of 100 uM ATP
[41] = target: Tyrosine-protein kinase CSK (Homo sapiens) (UniProt P41240); assay: Inhibition of CSK (unknown origin) at 1 uM in presence of 100 uM ATP
[42] = test system: NCI-H460; assay: Growth inhibition of human NCI-H460 cells after 72 hrs by coulter counter method; type: functional, cell-based; conditions: NCI-H460, 72 h
[43] = Inhibition of PKAalpha (unknown origin) after 1 hr by Z'-LYTE kinase assay in presence of 4 uM ATP; design: species or system Homo sapiens
In short: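 Z′-LYTE FRET assay measuring phosphorylation of a peptide substrate by recombinant kinase, independent of mechanism. IC50 is the average of three independent experiments, with 95% confidence intervals.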

[44] = target: Mitogen-activated protein kinase kinase kinase kinase 5 (Homo sapiens) (UniProt Q9Y4K4); assay: Inhibition of MAP4K5 (unknown origin) at 1 uM in presence of 100 uM ATP
[45] = target: 5'-AMP-activated protein kinase catalytic subunit alpha-1 (Homo sapiens) (UniProt Q13131); assay: Inhibition of AMPKalpha1 (unknown origin) at 1 uM in presence of 100 uM ATP
[46] = target: Tyrosine-protein kinase SYK (Homo sapiens) (UniProt P43405); assay: Inhibition of SYK (unknown origin) at 1 uM in presence of 100 uM ATP
[47] = species: Homo sapiens; assay: Inhibition of PKAalpha (unknown origin) at 1 uM in presence of 100 uM ATP
[48] = target: Ribosomal protein S6 kinase beta-1 (Homo sapiens) (UniProt P23443); assay: Inhibition of p70S6K (unknown origin) at 1 uM in presence of 100 uM ATP
[49] = target: 3-phosphoinositide-dependent protein kinase 1 (Homo sapiens) (UniProt O15530); assay: Inhibition of PDK1 (unknown origin) at 1 uM in presence of 100 uM ATP
Sequence of 3-phosphoinositide-dependent protein kinase 1 (Homo sapiens) (O15530 whole entry): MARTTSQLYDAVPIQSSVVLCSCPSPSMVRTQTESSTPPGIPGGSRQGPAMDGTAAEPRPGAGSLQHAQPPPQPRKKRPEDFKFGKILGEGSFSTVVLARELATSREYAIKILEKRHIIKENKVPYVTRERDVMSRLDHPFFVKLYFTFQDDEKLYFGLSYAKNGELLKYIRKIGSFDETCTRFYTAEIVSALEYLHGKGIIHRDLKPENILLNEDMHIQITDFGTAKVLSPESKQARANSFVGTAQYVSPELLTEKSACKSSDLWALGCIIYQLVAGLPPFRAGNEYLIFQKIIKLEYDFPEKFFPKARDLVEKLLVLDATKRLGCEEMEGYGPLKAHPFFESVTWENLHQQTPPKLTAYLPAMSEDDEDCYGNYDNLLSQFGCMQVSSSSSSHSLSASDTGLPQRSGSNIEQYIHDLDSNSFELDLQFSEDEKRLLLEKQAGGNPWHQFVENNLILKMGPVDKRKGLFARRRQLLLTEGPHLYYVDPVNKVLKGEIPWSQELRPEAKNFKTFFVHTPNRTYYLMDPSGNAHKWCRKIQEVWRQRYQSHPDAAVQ

[50] = target: MAP kinase-interacting serine/threonine-protein kinase 1 (Homo sapiens) (UniProt Q9BUB5); assay: Inhibition of MKNK1 (unknown origin) at 1 uM in presence of 100 uM ATP
[51] = target: CDK2/Cyclin A2 (Homo sapiens) (UniProt P24941+P20248); assay: Inhibition of CDK2/cyclinA (unknown origin) at 1 uM in presence of 100 uM ATP; type: protein-complex assay
[52] = target: PAS domain-containing serine/threonine-protein kinase (Homo sapiens) (UniProt Q96RG2); assay: Inhibition of PASK (unknown origin) at 1 uM in presence of 100 uM ATP
[53] = target: T1, RAC-alpha serine/threonine-protein kinase; assay: Inhibition of AKT1 (unknown origin) after 30 mins by scintillation counting analysis in presence of 100 uM ATP

T1 sequence (P31749 whole entry): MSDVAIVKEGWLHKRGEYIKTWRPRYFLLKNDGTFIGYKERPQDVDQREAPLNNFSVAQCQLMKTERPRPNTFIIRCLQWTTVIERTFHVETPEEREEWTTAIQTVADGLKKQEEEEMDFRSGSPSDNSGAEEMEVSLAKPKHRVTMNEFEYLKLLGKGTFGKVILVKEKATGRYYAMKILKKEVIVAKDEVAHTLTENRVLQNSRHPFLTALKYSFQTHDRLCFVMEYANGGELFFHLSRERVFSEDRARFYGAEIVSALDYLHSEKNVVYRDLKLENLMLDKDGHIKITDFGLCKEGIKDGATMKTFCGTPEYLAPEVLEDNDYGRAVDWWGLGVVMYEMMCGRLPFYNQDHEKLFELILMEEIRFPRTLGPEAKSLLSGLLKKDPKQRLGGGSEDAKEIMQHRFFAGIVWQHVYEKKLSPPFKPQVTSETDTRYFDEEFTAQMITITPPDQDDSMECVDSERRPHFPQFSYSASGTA

Structure (SMILES): CC(C)(C)OC(=O)N[C@@H](Cc1ccccc1)C(=O)NCCI
pIC50 [1]: < 4.00

Structure (SMILES): CC(C)(C)OC(=O)NN(Cc1ccccc1)C(=O)CBr
pIC50 [1]: 4.61

Structure (SMILES): C=CC(=O)N(Cc1ccccc1)NC(=O)OC(C)(C)C
pIC50 [1]: < 4.00

Structure (SMILES): NC1(c2ccc(-c3nc4ccn5c(=O)[nH]nc5c4cc3-c3ccccc3)cc2)CCC1 [MK-2206]
pIC50 [29]: 5.12 | pIC50 [42]: 5.27

Structure (SMILES): COC[C@H](NC(=O)[C@H](Cc1ccc(O)cc1)NC(=O)[C@H](C(C)C)N(C)C(=O)[C@H](CCCNC(=N)N)NC(=O)[C@@H]1CCCN1C(=O)[C@@H](N)CCCNC(=N)N)C(=O)NCCCC(=O)O (H-RPR[NMeV]YS(Me)[GABA]-OH)
pIC50 [53]: 6.70

The remaining compounds from weak to strong by pIC50 [1], led by results:

pIC50 [1]: 4.79
Structure (SMILES): CC(C)(C)OC(=O)NN(Cc1ccccc1)C(=O)CI

inhibition [2]: -1% | inhibition [3]: 5% | inhibition [4]: 15% | inhibition [5]: 46% | inhibition [6]: 62% | inhibition [7]: 11% | inhibition [8]: 46% | inhibition [9]: -2% | inhibition [10]: 17% | inhibition [11]: 10% | inhibition [12]: 4% | inhibition [14]: tde | inhibition [15]: 3% | inhibition [16]: -1% | inhibition [17]: 50% | inhibition [18]: 10% | inhibition [19]: 35% | inhibition [20]: 0% | inhibition [21]: 8% | inhibition [22]: -4% | inhibition [23]: 9% | inhibition [24]: 13% | Selectivity ratio [26]: 90 | inhibition [27]: 5% | inhibition [28]: 50% | inhibition [30]: 5% | inhibition [31]: -4% | inhibition [32]: 18% | inhibition [33]: 5% | inhibition [34]: -4% | inhibition [35]: 36% | inhibition [36]: 2% | inhibition [37]: -7% | inhibition [38]: 34% | inhibition [39]: 9% | inhibition [40]: -6% | inhibition [41]: 8% | pIC50 [43]: 4.28 | inhibition [44]: 22% | inhibition [45]: 46% | inhibition [46]: -1% | inhibition [47]: -10% | inhibition [48]: 14% | inhibition [49]: 15% | pIC50 [1]: 6.24 | inhibition [50]: 2% | inhibition [51]: 3% | inhibition [52]: 19%
Structure (SMILES): C=CC(=O)[C@H](Cc1ccccc1)NC(=O)OC(C)(C)C
Ratio IC50 [13]: 39 | Ratio IC50 [25]: 37 | pIC50 [29]: 4.67 | pIC50 [42]: 4.64

From ChEMBL document CHEMBL3297689, “Phenylalanine-Based Inactivator of AKT Kinase: Design, Synthesis, and Biological Evaluation” (ACS Med Chem Lett, 2014)
